The source made the active and inactive calls. The calls are words filed in the database; no cut-off is given here.
Columns and labels:
Format in all cases: functional, organism-based
[1] = tested on: Aspergillus niger; experiment: Induction of GFP tagged PagsA-H2B expression in Aspergillus niger RD6.47 at 104.2 ug/mL by fluorescence microscopy
Method in brief: (§1)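 agsA promoter-GFP reporters, cytoplasmic (JvD1.1) or nuclear H2B-targeted (RD6.47). Germlings pre-grown 6 h at 37 °C in 2× CM, exposed 3 h at 30 °C to seven 2-fold dilutions. GFP levels were scored by fluorescence microscopy as 0 (basal), 1 (intermediate) or 2 (high). Controls: gpdA-H2B-GFP strain MA26.1 (positive), N402 (negative).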

[2] = tested on: Aspergillus niger; experiment: Induction of GFP tagged PagsA expression in Aspergillus niger JvD1.1 at 104.2 ug/mL by fluorescence microscopy; method in brief: as §1
[3] = tested on: Aspergillus niger; experiment: Antifungal activity against Aspergillus niger RD6.47 at 104.2 ug/mL by microtiter plate
Method in brief: (§2)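 Reporter conidia (2×10^4 per well) were pre-grown 6 h at 37 °C in 2× CM in glass-bottom plates. An equal volume of a 2-fold dilution series (seven concentrations) was added, then 3 h at 30 °C. Medium was discarded and adherent germlings imaged. Growth inhibition was scored 0/1/2 from hyphal length.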

[4] = tested on: Aspergillus niger; experiment: Antifungal activity against Aspergillus niger JvD1.1 at 104.2 ug/mL by microtiter plate; method in brief: as §2

SMILES | Activity [1] | Activity [2] | Activity [3] | Activity [4]
CCCCCCC(=O)CCCCCC/C=C/C[C@@H](O)[C@H](O)[C@@](N)(CO)C(=O)O | inactive | inactive | inactive | inactive
CCCCNC(=O)n1c(NC(=O)OC)nc2ccccc21 | inactive | inactive | Active | Active
CCCN(CC)CC1COC2(CCC(C(C)(C)C)CC2)O1 (stereo not drawn) | Active | Active | Active | Active
CN(C/C=C/C#CC(C)(C)C)Cc1cccc2ccccc12 | Active | Active | – | –
COC(=O)N(OC)c1ccccc1COc1ccn(-c2ccc(Cl)cc2)n1 | inactive | inactive | Active | Active

From ChEMBL document CHEMBL1156509, “Survival in the presence of antifungals: genome-wide expression profiling of Aspergillus niger in response to sublethal concentrations of caspofungin and fenpropimorph” (2007)
